From ChEMBL document CHEMBL1914366, “Bioassay-guided identification of an anti-inflammatory prenylated acylphloroglucinol from Melicope ptelefolia and molecular insights into its interaction with 5-lipoxygenase” (Bioorg Med Chem, 2011)
pIC50: −log10 of the molar value. Each block holds one compound with its values, some of them ahead of it. The source made the active and inactive calls. The rule behind the calls is not given here.

What was measured:
[1] = Inhibition of soybean 15-LOX type 1-B assessed as inhibition of conversion of linoleic acid to (9Z,11E)-(13S)-13-hydroperoxyoctadeca-9,11-dienoate preincubated for 10 mins before substrate addition measured after 6 mins by spectrophotometry; set-up: species or system Glycine max
Outline: (§1)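 Soybean lipoxygenase type I-B (80 U/well) in sodium phosphate buffer (100 mM, pH 8.0) was incubated with sample in MeOH for 10 min at 25 °C. Linoleic acid was then added and A234 was followed for 6 min. Samples were run in triplicate. Pure compounds were screened at a final 25 µg/mL.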

[2] = molecular target: T1, Polyunsaturated fatty acid 5-lipoxygenase (Homo sapiens, UniProt P09917); experiment: Inhibition of human 5-LOX in human peripheral blood mononuclear leukocytes assessed as inhibition of calymycin A23187-stimulated LTB4 production preincubated for 15 mins before stimulation measured after 15 mins by enzyme immunoassay
T1 sequence (P09917 whole entry): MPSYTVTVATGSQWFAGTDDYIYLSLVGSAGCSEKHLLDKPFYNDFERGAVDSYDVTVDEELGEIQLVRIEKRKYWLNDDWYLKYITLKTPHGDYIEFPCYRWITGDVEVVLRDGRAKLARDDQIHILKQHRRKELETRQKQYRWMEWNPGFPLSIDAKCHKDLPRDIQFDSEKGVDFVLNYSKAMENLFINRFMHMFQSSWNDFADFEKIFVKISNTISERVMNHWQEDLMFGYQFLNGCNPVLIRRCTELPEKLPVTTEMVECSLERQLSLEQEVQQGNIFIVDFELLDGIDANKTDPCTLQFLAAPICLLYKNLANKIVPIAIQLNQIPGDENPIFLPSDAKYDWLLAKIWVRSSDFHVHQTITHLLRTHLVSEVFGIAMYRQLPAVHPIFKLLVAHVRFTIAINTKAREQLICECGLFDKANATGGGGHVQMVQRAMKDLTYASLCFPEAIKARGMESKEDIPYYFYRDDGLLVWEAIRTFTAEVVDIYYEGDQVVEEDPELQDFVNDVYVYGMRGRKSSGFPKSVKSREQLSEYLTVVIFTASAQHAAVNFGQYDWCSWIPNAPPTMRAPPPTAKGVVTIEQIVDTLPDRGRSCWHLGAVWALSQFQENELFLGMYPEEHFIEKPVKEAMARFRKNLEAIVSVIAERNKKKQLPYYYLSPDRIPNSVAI
Outline: (§2)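 Human peripheral blood mononuclear leukocytes (5 × 10^6 cells/ml) in HBSS were preincubated with compound or vehicle for 15 min at 37 °C. Calcimycin (A23187, 30 µM) was added for a further 15 min and the reaction was stopped with 1 N HCl. LTB4 was quantified by EIA. The assay was run by a contract laboratory.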

[3] = molecular target: T2, Polyunsaturated fatty acid 5-lipoxygenase (Mus musculus) (UniProt P48999); experiment: (§3) Inhibition of 5-LOX in calcium ionophore A23187-stimulated NMRI mouse macrophage assessed as inhibition of LTC4 production preincubated for 60 mins before stimulation measured after 2 hrs by ELISA
T2 sequence (whole entry): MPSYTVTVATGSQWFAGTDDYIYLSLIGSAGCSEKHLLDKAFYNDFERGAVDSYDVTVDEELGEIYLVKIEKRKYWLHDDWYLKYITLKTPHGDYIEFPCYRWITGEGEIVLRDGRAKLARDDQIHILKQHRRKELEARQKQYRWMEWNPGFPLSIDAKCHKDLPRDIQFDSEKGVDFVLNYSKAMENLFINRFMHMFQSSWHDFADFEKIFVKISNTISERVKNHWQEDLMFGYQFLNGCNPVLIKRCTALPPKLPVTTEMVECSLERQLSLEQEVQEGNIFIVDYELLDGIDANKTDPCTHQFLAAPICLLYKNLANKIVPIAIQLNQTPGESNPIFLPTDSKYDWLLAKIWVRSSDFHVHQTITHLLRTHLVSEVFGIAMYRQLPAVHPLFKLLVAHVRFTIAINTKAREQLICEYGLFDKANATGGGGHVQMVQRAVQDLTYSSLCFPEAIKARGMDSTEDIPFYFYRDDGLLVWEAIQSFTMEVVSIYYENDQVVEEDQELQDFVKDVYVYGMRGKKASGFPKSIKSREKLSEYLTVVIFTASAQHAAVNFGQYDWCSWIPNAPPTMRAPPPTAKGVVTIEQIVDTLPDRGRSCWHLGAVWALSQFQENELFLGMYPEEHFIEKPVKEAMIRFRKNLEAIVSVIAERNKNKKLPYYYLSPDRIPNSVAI
Outline: (§4)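 Male NMRI mice (20 ± 5 g) were given 1 ml thioglycolate ip and peritoneal macrophages were lavaged with PBS 3 days later. Cells were adhered overnight at 5 × 10^5 cells/well and then moved to serum-free DMEM. Compound was added for 60 min at 37 °C, then A23187 to a final 10^-6 M for 2 h. Supernatant cysLTs were measured by ELISA against a standard curve. Values are mean ± S.D., mostly triplicate, compared by unpaired t-test.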

[4] = molecular target: T3, Polyunsaturated fatty acid 5-lipoxygenase (Mus musculus, UniProt P48999); experiment: as §3; outline: as §4
T3 sequence (P48999 whole entry): T2 sequence (whole entry)

[5] = Cytotoxicity against NMRI mouse macrophages by MTT assay; type: cell-based; details: macrophage
Outline: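 Macrophages from the 5-LOX assay wells were used after supernatant collection. Cells received MTT (5 mg/ml in PBS, 20 µl/well) for 4 h at 37 °C, then the formazan was dissolved in DMSO and absorbance was read at 550 nm. Values are mean ± S.D., mostly from triplicate determinations.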

[6] = test system: Radical scavenging activity; experiment: Antioxidant activity assessed as DPPH radical scavenging activity; type: functional
Outline: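 DPPH radical scavenging run by a previously published method, with quercetin as positive control; triplicate tests, with absorbances averaged before calculating activity.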

[7] = Metal chelating activity of the compound assessed as formation of iron complex in PBS at pH 7.4 at 50 uM after 10 secs by UV-vis spectrometry in presence of 100 uM FeSO4; type: functional
Outline: (§5)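 Compound was taken from a 1 mM methanol stock and diluted to 50 µM in PBS (10 mM, pH 7.4). Salt solution (CuSO4, FeCl3 or FeSO4) was added at 50 or 100 µM. Absorption spectra from 200–600 nm were recorded after 10 s and compared with the compound alone.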

[8] = Metal chelating activity of the compound assessed as formation of copper complex in PBS at pH 7.4 at 50 uM after 10 secs by UV-vis spectrometry in presence of 100 uM CuSO4; type: functional; outline: as §5
[9] = Metal chelating activity of the compound assessed as formation of iron complex in PBS at pH 7.4 at 50 uM after 10 secs by UV-vis spectrometry in presence of 100 uM FeCl3; type: functional; outline: as §5
[10] = molecular target: T4, Prostaglandin G/H synthase 1 (Homo sapiens, UniProt P23219); experiment: Inhibition of COX1 in human platelets assessed as inhibition of conversion of arachidonic acid to PGE2 preincubated for 15 mins before substrate addition measured after 15 mins by enzyme immunoassay
Outline: (§6)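 Human platelets (5 × 10^7/ml) in HBSS (15 mM, pH 7.4) were incubated with compound or vehicle for 15 min at 37 °C. Arachidonic acid (100 µM) was added for 15 min and the reaction was stopped with 1 N HCl. PGE2 was measured by EIA. The assay was run by a contract laboratory.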

[11] = molecular target: T5, Prostaglandin G/H synthase 2 (Homo sapiens, UniProt P35354); experiment: Inhibition of human recombinant COX2 expressed in insect Sf21 cells assessed as inhibition of conversion of arachidonic acid to PGE2 preincubated for 15 mins before substrate addition measured after 5 mins by enzyme immunoassay
T5 sequence (P35354 whole entry): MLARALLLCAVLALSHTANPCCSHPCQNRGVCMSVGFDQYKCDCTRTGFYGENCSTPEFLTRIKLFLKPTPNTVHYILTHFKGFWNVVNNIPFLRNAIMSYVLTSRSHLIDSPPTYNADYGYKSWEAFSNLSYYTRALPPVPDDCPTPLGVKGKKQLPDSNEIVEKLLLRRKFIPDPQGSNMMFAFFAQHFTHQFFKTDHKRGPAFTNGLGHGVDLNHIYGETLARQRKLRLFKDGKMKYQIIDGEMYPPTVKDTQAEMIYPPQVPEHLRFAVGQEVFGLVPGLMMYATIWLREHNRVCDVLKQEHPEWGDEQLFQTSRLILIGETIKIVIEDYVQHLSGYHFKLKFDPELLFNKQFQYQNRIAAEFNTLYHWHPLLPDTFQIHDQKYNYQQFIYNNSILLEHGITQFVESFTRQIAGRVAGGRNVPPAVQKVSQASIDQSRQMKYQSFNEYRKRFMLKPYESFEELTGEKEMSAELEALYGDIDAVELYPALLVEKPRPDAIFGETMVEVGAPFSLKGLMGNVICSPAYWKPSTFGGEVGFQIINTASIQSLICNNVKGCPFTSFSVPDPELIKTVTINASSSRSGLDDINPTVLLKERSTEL
Outline: (§7)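 Human recombinant COX-2 expressed in Sf21 cells (0.11 U) was preincubated with compound or vehicle, 1 mM reduced GSH, 500 µM phenol and 1 µM hematin in Tris-HCl (100 mM, pH 7.7) for 15 min at 37 °C. Arachidonic acid (0.3 mM) was added for 5 min and the reaction was stopped with 1 N HCl. After centrifugation, PGE2 was measured by EIA.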

[12] = molecular target: T6, Polyunsaturated fatty acid 5-lipoxygenase (Homo sapiens) (UniProt P09917); experiment: Inhibition of human 5-LOX in human peripheral blood mononuclear leukocytes assessed as inhibition of calymycin A23187 stimulated LTB4 production at 1 uM preincubated for 15 mins before stimulation measured after 15 mins by enzyme immunoassay; outline: as §2
T6 sequence (whole entry): T1 sequence (P09917 whole entry)

[13] = molecular target: T7, Prostaglandin G/H synthase 2 (Homo sapiens) (UniProt P35354); experiment: Inhibition of human recombinant COX2 expressed in insect Sf21 cells assessed as inhibition of conversion of arachidonic acid to PGE2 at 1 uM preincubated for 15 mins before substrate addition measured after 5 mins by enzyme immunoassay; outline: as §7
T7 sequence (whole entry): T5 sequence (P35354 whole entry)

[14] = molecular target: T4, Prostaglandin G/H synthase 1; experiment: Inhibition of COX1 in human platelets assessed as inhibition of conversion of arachidonic acid to PGE2 at 10 uM preincubated for 15 mins before substrate addition measured after 15 mins by enzyme immunoassay; outline: as §6
[15] = molecular target: T6, Polyunsaturated fatty acid 5-lipoxygenase (Homo sapiens); experiment: Inhibition of human 5-LOX in human peripheral blood mononuclear leukocytes assessed as inhibition of calymycin A23187 stimulated LTB4 production at 10 uM preincubated for 15 mins before stimulation measured after 15 mins by enzyme immunoassay; outline: as §2
[16] = molecular target: T6, Polyunsaturated fatty acid 5-lipoxygenase (Homo sapiens); experiment: Inhibition of human 5-LOX in human peripheral blood mononuclear leukocytes assessed as inhibition of calymycin A23187 stimulated LTB4 production at 0.1 uM preincubated for 15 mins before stimulation measured after 15 mins by enzyme immunoassay; outline: as §2
[17] = molecular target: T6, Polyunsaturated fatty acid 5-lipoxygenase (Homo sapiens); experiment: Inhibition of human 5-LOX in human peripheral blood mononuclear leukocytes assessed as inhibition of calymycin A23187 stimulated LTB4 production at 10 nM preincubated for 15 mins before stimulation measured after 15 mins by enzyme immunoassay; outline: as §2
[18] = molecular target: T7, Prostaglandin G/H synthase 2 (Homo sapiens); experiment: Inhibition of human recombinant COX2 expressed in insect Sf21 cells assessed as inhibition of conversion of arachidonic acid to PGE2 at 10 uM preincubated for 15 mins before substrate addition measured after 5 mins by enzyme immunoassay; outline: as §7
[19] = molecular target: T7, Prostaglandin G/H synthase 2 (Homo sapiens); experiment: Inhibition of human recombinant COX2 expressed in insect Sf21 cells assessed as inhibition of conversion of arachidonic acid to PGE2 at 0.1 uM preincubated for 15 mins before substrate addition measured after 5 mins by enzyme immunoassay; outline: as §7
[20] = molecular target: T7, Prostaglandin G/H synthase 2 (Homo sapiens); experiment: Inhibition of human recombinant COX2 expressed in insect Sf21 cells assessed as inhibition of conversion of arachidonic acid to PGE2 at 10 nM preincubated for 15 mins before substrate addition measured after 5 mins by enzyme immunoassay; outline: as §7
[21] = molecular target: T4, Prostaglandin G/H synthase 1; experiment: Inhibition of COX1 in human platelets assessed as inhibition of conversion of arachidonic acid to PGE2 at 1 uM preincubated for 15 mins before substrate addition measured after 15 mins by enzyme immunoassay; outline: as §6
[22] = molecular target: T4, Prostaglandin G/H synthase 1; experiment: Inhibition of COX1 in human platelets assessed as inhibition of conversion of arachidonic acid to PGE2 at 0.1 uM preincubated for 15 mins before substrate addition measured after 15 mins by enzyme immunoassay; outline: as §6
[23] = molecular target: T4, Prostaglandin G/H synthase 1; experiment: Inhibition of COX1 in human platelets assessed as inhibition of conversion of arachidonic acid to PGE2 at 10 nM preincubated for 15 mins before substrate addition measured after 15 mins by enzyme immunoassay; outline: as §6
Glycine max = experiment: Inhibition of soybean 15-LOX type 1-B assessed as inhibition of conversion of linoleic acid to (9Z,11E)-(13S)-13-hydroperoxyoctadeca-9,11-dienoate at 25 ug/ml preincubated for 10 mins before substrate addition measured after 6 mins by spectrophotometry; outline: as §1

T4 sequence (P23219 whole entry): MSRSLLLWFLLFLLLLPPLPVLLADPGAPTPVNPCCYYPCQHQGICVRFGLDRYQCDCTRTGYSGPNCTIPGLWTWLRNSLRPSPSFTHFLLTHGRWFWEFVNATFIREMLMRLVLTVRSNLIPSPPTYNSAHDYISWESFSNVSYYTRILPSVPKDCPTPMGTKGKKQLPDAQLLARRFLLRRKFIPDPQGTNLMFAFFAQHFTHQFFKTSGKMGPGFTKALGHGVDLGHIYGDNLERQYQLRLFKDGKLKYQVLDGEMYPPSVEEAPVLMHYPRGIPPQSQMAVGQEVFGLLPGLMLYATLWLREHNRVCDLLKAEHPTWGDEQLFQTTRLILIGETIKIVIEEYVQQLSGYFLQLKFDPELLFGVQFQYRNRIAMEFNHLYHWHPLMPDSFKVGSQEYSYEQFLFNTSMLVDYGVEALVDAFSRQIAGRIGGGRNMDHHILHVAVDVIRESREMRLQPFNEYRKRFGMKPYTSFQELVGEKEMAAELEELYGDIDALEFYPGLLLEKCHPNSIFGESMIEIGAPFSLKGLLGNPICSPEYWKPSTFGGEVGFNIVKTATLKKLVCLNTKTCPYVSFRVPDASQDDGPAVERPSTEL

pIC50 [1]: 4.69
pIC50 [2]: 6.38
inhibition [3]: Dose-dependent effect
pIC50 [4]: 5.74
pIC50 [6]: 4.34
pIC50 [10]: 5.16
pIC50 [11]: 6.40
inhibition [12]: 75%
inhibition [13]: 60%
inhibition [14]: 91%
inhibition [15]: 102%
inhibition [16]: 13%
inhibition [17]: 6%
inhibition [18]: 100%
inhibition [19]: 28%
inhibition [20]: 14%
inhibition [21]: -9%
inhibition [22]: -1%
inhibition [23]: -5%
Structure (SMILES): CC(=O)c1c(O)cc(O)c(C/C=C(\C)CCC=C(C)C)c1O
Activity [5]: Non-toxic
Activity [7]: inactive
Activity [8]: inactive
Activity [9]: inactive

inhibition (Glycine max): 88.8%
pIC50 [1]: 5.01
Structure (SMILES): CC(Cc1ccc(O)c(O)c1)C(C)Cc1ccc(O)c(O)c1 (stereo unspecified) [NORDIHYDROGUAIARETIC ACID]

Structure (SMILES): O=c1c(O)c(-c2ccc(O)c(O)c2)oc2cc(O)cc(O)c12 [QUERCETIN]
pIC50 [6]: 5.16
